Entries after “also recorded” stand apart in the source; their conditions may differ.
Assays:
[1] = tested on: hTRPA1^Δ1109–1119; experiment: TEVC block of residual current, hTRPA1^Δ1109–1119; format: cell-based, human; conditions: 10 µM A-967079
[2] = target: CaM12 (Homo sapiens, UniProt P0DP23); experiment: Isothermal titration calorimetry, CaM12; format: binding; conditions: ITC, 2 mM Ca2+
Outline: (§1)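 The ITC cell held 15 µM CaM variant and the syringe 810 µM hTRPA1¹⁰⁸⁹⁻¹¹¹⁹ peptide. Both were buffer-matched in storage buffer (50 mM Tris pH 8.0, 150 mM NaCl, 2 mM CaCl₂, 0.1 mM PMSF). There were 35 injections spaced 240 s apart, with stirring at 290 RPM. Data were fitted to a one-site model.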

[3] = target: WT CaM (Homo sapiens, UniProt P0DP23); experiment: Isothermal titration calorimetry, WT CaM; format: binding; conditions: ITC, 2 mM Ca2+
Outline: as §1

[4] = tested on: 15N-labeled WT CaM; experiment: 15N-1H HSQC NMR, WT CaM; format: binding, human; conditions: 1:1 molar ratio, 25 °C, 700 MHz
[5] = tested on: 15N-labeled CaM12; experiment: 15N-1H HSQC NMR, CaM12; format: binding, human; conditions: 1:1 molar ratio, 25 °C, 700 MHz
[6] = tested on: CaM (Calmodulin-agarose); experiment: CaM-agarose pulldown of TRPA1 constructs; format: binding
Outline: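 HEK293T cells were transfected with tagged TRPA1 constructs and lysed after 16-24 h in Tris pH 8.0 buffer containing 5 mM DDM and 500 µM EGTA. Free Ca²⁺ was set with CaCl₂, calculated from EGTA constants. 100 µg lysate was incubated with CaM-agarose for 1 h at 4 °C, washed, then eluted with 5 mM EGTA. Detection was by anti-FLAG or anti-MBP immunoblot, with tubulin input control. Enrichment is relative to the maximum within each replicate.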

[7] = tested on: hTRPA1 expressed in Xenopus laevis oocytes; format: cell-based, human
[8] = tested on: TurboID-CaM C-lobe; experiment: Proximity biotinylation in HEK293T cells; format: cell-based, human; conditions: 50 µM biotin 15 min, basal Ca2+; n=4
Outline: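 HEK293T cells co-expressed 3xFLAG-TurboID or 3xFLAG-TurboID-CaM C-lobe with 3xFLAG-hTRPA1 variants. About 48 h post-transfection, 50 uM biotin was added to the culture medium. After 15 min, cells were lysed and proteins captured on anti-FLAG resin (1 h, 4 °C), then eluted with 125 µg/ml 3xFLAG peptide. Biotinylated proteins were detected with HRP-streptavidin (1:50,000).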

[9] = tested on: hTRPA1 expressed in Xenopus laevis oocytes; experiment: Two-electrode voltage clamp, Ca2+ potentiation and desensitization; format: cell-based, human
[10] = tested on: V5-tagged WT CaM; experiment: Immunofluorescence co-localization with V5-WT CaM in Neuro2A cells; format: cell-based, human
Outline: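 Neuro2A cells were grown in DMEM with 10% FBS, transfected, then placed on poly-L-lysine coverslips for 16-20 h. Cells were fixed in 4% PFA, permeabilised with 0.1% Triton and blocked in 4% BSA. Staining used anti-V5 (1:500), Alexa488 anti-mouse (1:700) and Cy3 anti-FLAG (1:500), each for 45 min at RT. Airyscan images (63x oil) were deconvolved. Per-cell pixel-intensity Pearson's R used thresholds from mono-stained samples. Mean ± SD; two-tailed t-test.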

[11] = tested on: hTRPA1 channel activity in HEK293T cells; experiment: Ratiometric Ca2+ imaging of TRPA1 variant activity; format: cell-based, human; conditions: baseline, 10 µM or 100 µM AITC; n=4
Outline: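 HEK293T cells (DMEM, 10% calf serum) were transiently transfected. At 16-24 h they were replated on poly-L-lysine glass, with parallel anti-FLAG immunoblot to check expression. One hour later cells were loaded with 10 µg/mL Fura-2 AM and 0.025% Pluronic F-127 in Ringer's for 1 h at RT. […] At least 90 cells per condition per experiment were analysed, with untransfected background subtracted. Mean ± SEM; two-tailed t-test.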

CCC(=N\O)/C(C)=C/c1ccc(F)cc1 [A-967079]
Inhibition of residual activity [1]: inhibited

hTRPA1^1089–1119: hTRPA1 distal C-terminus peptide, residues 1089–1119, bacterially purified and liberated from MBP (DRFKKEQMEQRNSRWNTVLRAVKAKTHHLEP)
Number of binding events observed [2]: single binding event
Number of binding events observed [3]: single binding event
Chemical shift perturbations (CSPs) [4]: observed predominantly in the C-lobe
Chemical shift perturbations (CSPs) [5]: observed predominantly in the C-lobe; also recorded: more CSPs in the C-lobe than WT CaM
CaM binding of MBP-tagged C-terminal peptides ([6]; MBP-tagged, expressed in HEK293T, absence or presence of Ca2+): bound CaM in a Ca^2+-dependent manner

B1: hTRPA1^Δ1109–1119: hTRPA1 truncation lacking only the terminal 11 amino acids (protein)
chain: MKRSLRKMWRPGEKKEPQGVVYEDVPDDTEDFKESLKVVFEGSAYGLQNFNKQKKLKRCDDMDTFFLHYAAAEGQIELMEKITRDSSLEVLHEMDDYGNTPLHCAVEKNQIESVKFLLSRGANPNLRNFNMMAPLHIAVQGMNNEVMKVLLEHRTIDVNLEGENGNTAVIIACTTNNSEALQILLKKGAKPCKSNKWGCFPIHQAAFSGSKECMEIILRFGEEHGYSRQLHINFMNNGKATPLHLAVQNGDLEMIKMCLDNGAQIDPVEKGRCTAIHFAATQGATEIVKLMISSYSGSVDIVNTTDGCHETMLHRASLFDHHELADYLISVGADINKIDSEGRSPLILATASASWNIVNLLLSKGAQVDIKDNFGRNFLHLTVQQPYGLKNLRPEFMQMQQIKELVMDEDNDGCTPLHYACRQGGPGSVNNLLGFNVSIHSKSKDKKSPLHFAASYGRINTCQRLLQDISDTRLLNEGDLHGMTPLHLAAKNGHDKVVQLLLKKGALFLSDHNGWTALHHASMGGYTQTMKVILDTNLKCTDRLDEDGNTALHFAAREGHAKAVALLLSHNADIVLNKQQASFLHLALHNKRKEVVLTIIRSKRWDECLKIFSHNSPGNKCPITEMIEYLPECMKVLLDFCMLHSTEDKSCRDYYIEYNFKYLQCPLEFTKKTPTQDVIYEPLTALNAMVQNNRIELLNHPVCKEYLLMKWLAYGFRAHMMNLGSYCLGLIPMTILVVNIKPGMAFNSTGIINETSDHSEILDTTNSYLIKTCMILVFLSSIFGYCKEAGQIFQQKRNYFMDISNVLEWIIYTTGIIFVLPLFVEIPAHLQWQCGAIAVYFYWMNFLLYLQRFENCGIFIVMLEVILKTLLRSTVVFIFLLLAFGLSFYILLNLQDPFSSPLLSIIQTFSMMLGDINYRESFLEPYLRNELAHPVLSFAQLVSFTIFVPIVLMNLLIGLAVGDIAEVQKHASLKRIAMQVELHTSLEKKLPLWFLRKVDQKSTIVYPNKPRSGGMLFHIFCFLFCTGEIRQEIPNADKSLEMEILKQKYRLKDLTFLLEKQHELIKLIIQKMEIISETEDDDSHCSFQDRFKKEQMEQRNSRWNTVLR
AITC sensitivity versus WT hTRPA1 ([7]; Ca2+-free): slightly reduced AITC sensitivities
Gating kinetics and peak current amplitudes ([7]; absence of Ca2+, activation and closing at +80 mV, n=8): not significantly different from WT hTRPA1
TRPA1 biotinylation with TurboID-CaM C-lobe [8]: reduced biotinylation
Potentiation by extracellular Ca2+ ([9]; 250 µM AITC, 1.8 mM Ca2+, comparable peak current amplitudes): rapid potentiation
Residual activity after extracellular Ca2+ (of initial activity) ([9]; 5 minutes after 1.8 mM extracellular Ca2+, n=10 or 12 oocytes): 20–30%
Increase in translocated charge versus WT hTRPA1 ([9]; +80 mV): 5 fold
Slowing of potentiation versus WT hTRPA1 ([9]; +80 mV, 1.8 mM Ca2+): ~ 1.8 fold
Slowing of desensitization versus WT hTRPA1 ([9]; +80 mV, 1.8 mM Ca2+, n=10 or 12 oocytes): 16 fold
Increase in translocated charge versus WT hTRPA1 ([9]; −80 mV): large, albeit nonsignificant increase
Slowing of potentiation versus WT hTRPA1 ([9]; −80 mV, 1.8 mM Ca2+): ~ 3 fold
Slowing of desensitization versus WT hTRPA1 ([9]; −80 mV, 1.8 mM Ca2+, n=10 or 12 oocytes): 10 fold
CaM binding at basal Ca2+ concentration ([6]; basal Ca2+, n=3 independent experiments): failed to bind CaM
Co-localization with WT CaM (deconvolved IF images) ([10]; resting Neuro2A cells, Airyscan): greatly reduced co-localization
Pearson's correlation coefficient (R) of CaM:TRPA1 co-localization ([10]; Δ1109–1119 compared to WT, n=41 or 40 cells, ***p=0.0002): significant reduction in the CaM:TRPA1 co-localization
Basal and agonist-evoked channel activity compared to WT hTRPA1 [11]: increased basal and agonist-evoked activity
